{"source": "ChEMBL document CHEMBL5715938", "about": "“The protein kinase Cbeta-selective inhibitor, Enzastaurin (LY317615.HCl), suppresses signaling through the AKT pathway, induces apoptosis, and suppresses growth of human colon cancer and glioblastoma xenografts” (Cancer Res, 2005)", "key": {"HCT-116 [1]": {"system": "HCT-116", "assay": "Antitumor activity against human HCT-116 cells xenografted in athymic nude mouse assessed as reduction in GSK3beta phosphorylation at serine 9 residue at 75 mg/kg, po administered twice daily by Western blotting analysis", "assay_type": "functional, organism-based", "conditions": "time <= 8.0 hrs, TDE = time-dependent effect"}, "TK-10": {"system": "TK-10", "assay": "Antiproliferative activity against human TK-10 cells assessed as reduction in cell growth upto 10 uM measured after 6 days by propidium iodide staining based analysis", "assay_type": "functional", "conditions": "time 6.0 day", "how_it_was_run": "(§1)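 ATCC-sourced lines grown without antibiotics; 1,000 cells/well in 1% FBS medium, refed ±drug on days 1 and 4 over a 6-day course. On day 7, propidium iodide (10 μg/mL in D-PBS) read after 30 min for nonviable cells, plate frozen at -80°C 2 h, thawed and reread; proliferative index = postfreeze minus prefreeze signal.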"}, "[2]": {"molecular_target": "Mitogen-activated protein kinase 14 (Homo sapiens) (UniProt Q16539)", "sequence (Q16539 whole entry)": "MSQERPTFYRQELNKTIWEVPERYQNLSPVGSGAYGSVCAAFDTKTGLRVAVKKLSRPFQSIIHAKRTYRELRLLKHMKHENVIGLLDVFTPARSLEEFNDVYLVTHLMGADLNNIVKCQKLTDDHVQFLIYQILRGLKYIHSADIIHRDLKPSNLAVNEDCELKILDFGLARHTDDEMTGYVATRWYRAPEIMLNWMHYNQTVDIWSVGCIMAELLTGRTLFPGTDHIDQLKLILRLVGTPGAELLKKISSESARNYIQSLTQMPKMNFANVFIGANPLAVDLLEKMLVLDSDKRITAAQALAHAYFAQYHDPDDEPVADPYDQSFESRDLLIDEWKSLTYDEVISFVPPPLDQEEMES", "assay": "Inhibition of SAPK2alpha (unknown origin) at 1 micromol/L relative to control", "conditions": "dose 1.0 µmol/L", "how_it_was_run": "(§2)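 Commercial kinase profiler panel run to the provider's protocol, with the compound tested at 1 µmol/L. Activity is expressed as percent of kinase activity without compound.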"}, "OVCAR-5": {"system": "OVCAR-5", "assay": "Antiproliferative activity against human OVCAR-5 cells assessed as reduction in cell growth upto 10 uM measured after 6 days by propidium iodide staining based analysis", "assay_type": "functional", "conditions": "time 6.0 day", "how_it_was_run": "as §1"}, "[3]": {"molecular_target": "Fibroblast growth factor receptor 3 (Homo sapiens) (UniProt P22607)", "sequence (P22607 23-806 limits assumed)": "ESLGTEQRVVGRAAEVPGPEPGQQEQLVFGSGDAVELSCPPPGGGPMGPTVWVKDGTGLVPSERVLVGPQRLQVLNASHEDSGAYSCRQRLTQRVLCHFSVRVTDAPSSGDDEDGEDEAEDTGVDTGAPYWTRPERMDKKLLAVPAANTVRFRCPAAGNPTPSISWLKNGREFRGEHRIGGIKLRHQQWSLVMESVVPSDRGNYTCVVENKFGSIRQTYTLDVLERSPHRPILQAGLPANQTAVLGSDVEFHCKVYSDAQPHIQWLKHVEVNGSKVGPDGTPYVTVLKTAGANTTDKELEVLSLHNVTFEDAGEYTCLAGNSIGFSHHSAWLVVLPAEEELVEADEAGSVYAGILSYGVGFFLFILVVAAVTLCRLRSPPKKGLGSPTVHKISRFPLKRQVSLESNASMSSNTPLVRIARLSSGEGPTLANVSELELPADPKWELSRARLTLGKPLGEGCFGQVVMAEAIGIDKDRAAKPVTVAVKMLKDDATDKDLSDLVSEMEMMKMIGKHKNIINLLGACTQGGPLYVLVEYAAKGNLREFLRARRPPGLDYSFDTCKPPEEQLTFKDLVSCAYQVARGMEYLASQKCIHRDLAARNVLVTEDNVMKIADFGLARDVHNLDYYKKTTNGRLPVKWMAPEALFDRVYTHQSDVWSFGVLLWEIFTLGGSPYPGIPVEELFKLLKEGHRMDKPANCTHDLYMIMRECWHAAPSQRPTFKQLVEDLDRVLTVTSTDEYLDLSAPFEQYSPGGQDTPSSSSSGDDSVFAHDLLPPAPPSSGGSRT", "assay": "Inhibition of FGFR3 (unknown origin) at 1 micromol/L relative to control", "conditions": "dose 1.0 µmol/L", "how_it_was_run": "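Upstate Kinase Profiler panel at 1 μmol/L drug, run per provider; data expressed as percent of kinase activity without drug.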"}, "HCT-116 [4]": {"system": "HCT-116", "assay": "Inhibition of ribosomal protein S6 phosphorylation at serine 240/244 residue in human HCT-116 cells at 1 micromol/L upto 4 hrs by Western blotting analysis", "assay_type": "cell-based", "conditions": "dose 1.0 µmol/L", "how_it_was_run": "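HCT116 cells from ATCC were grown in FBS-containing medium without antibiotics. They were lysed in cell extraction buffer with protease inhibitor cocktails, and protein was measured by DC assay. Western blotting used phospho-S6 Ser240/244 and total S6 ribosomal protein antibodies.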"}, "Malme-3M": {"system": "Malme-3M", "assay": "Antiproliferative activity against human Malme-3M cells assessed as reduction in cell growth upto 10 uM measured after 6 days by propidium iodide staining based analysis", "assay_type": "functional", "conditions": "time 6.0 day", "how_it_was_run": "as §1"}, "[5]": {"molecular_target": "Protein kinase C epsilon type (Homo sapiens, UniProt Q02156)", "sequence (Q02156 whole entry)": "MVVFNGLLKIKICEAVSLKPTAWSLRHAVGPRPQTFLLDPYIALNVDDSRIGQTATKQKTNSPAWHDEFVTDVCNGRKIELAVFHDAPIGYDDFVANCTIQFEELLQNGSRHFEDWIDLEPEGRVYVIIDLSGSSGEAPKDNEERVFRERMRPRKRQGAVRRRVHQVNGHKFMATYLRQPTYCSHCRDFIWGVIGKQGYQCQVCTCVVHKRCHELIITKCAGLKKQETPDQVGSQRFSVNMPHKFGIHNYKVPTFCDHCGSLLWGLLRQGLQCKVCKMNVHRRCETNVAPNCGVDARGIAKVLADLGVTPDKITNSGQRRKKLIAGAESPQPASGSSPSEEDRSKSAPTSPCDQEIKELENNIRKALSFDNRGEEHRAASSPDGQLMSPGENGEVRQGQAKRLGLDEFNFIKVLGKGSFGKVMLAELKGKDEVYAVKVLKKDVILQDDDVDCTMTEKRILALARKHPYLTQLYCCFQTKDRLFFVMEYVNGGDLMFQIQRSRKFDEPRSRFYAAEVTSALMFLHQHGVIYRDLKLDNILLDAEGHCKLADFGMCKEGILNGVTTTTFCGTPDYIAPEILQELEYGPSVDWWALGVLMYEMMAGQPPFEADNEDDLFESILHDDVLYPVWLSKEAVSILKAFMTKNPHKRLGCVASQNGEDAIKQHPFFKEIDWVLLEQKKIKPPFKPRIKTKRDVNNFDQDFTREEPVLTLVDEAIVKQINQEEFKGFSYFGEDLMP", "assay": "Inhibition of recombinant human PKCepsilon using myelin basic protein as substrate incubated for 60 mins in presence of […] and ATP by microbeta scintillation counter analysis", "how_it_was_run": "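Recombinant human PKCε at 719 pmol/L. Myelin basic protein substrate at 0.25 mg/mL. 30 µmol/L ATP plus 32P-ATP. Started with enzyme, 60 min at room temperature, H3PO4 quench. Phosphocellulose filter capture, scintillation counting. 10-point series 1–2,000 nmol/L. IC50 from three-variable logistic fit.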"}, "U-87 MG [6]": {"system": "U-87 MG", "assay": "Antiproliferative activity against human U-87 MG cells assessed as reduction in cell growth upto 10 uM measured after 6 days by propidium iodide staining based analysis", "assay_type": "functional", "conditions": "U-87MG ATCC, time 6.0 day", "how_it_was_run": "as §1"}, "[7]": {"molecular_target": "Glycogen synthase kinase-3 beta (Homo sapiens) (UniProt P49841)", "sequence (P49841 whole entry, looked up)": "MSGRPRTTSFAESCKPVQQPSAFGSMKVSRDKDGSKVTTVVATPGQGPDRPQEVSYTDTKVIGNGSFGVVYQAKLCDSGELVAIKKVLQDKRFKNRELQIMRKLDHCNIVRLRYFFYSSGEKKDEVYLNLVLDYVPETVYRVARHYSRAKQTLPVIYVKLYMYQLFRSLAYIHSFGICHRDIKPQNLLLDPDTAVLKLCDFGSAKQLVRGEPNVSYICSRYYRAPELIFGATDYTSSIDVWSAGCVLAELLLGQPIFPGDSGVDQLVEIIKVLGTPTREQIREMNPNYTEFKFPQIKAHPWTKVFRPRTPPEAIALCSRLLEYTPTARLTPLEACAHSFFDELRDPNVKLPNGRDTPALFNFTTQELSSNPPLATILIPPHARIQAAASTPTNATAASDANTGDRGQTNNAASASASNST", "assay": "Inhibition of GSK3beta phosphorylation at serine 9 residue in human HCT-116 cells at 1 micromol/L by Western blotting analysis", "assay_type": "cell-based", "conditions": "dose 1.0 µmol/L, time <= 4.0 hrs, TDE = time-dependent effect", "how_it_was_run": "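Cultured tumor cells treated with 1 μmol/L drug; lysates in cell extraction buffer with protease inhibitors, western blotted with phospho-specific antibodies (pGSK3β Ser9, pAKT Thr308, phospho-ERK) alongside total GSK3β/AKT.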"}, "[8]": {"molecular_target": "Glycogen synthase kinase-3 beta (Homo sapiens) (UniProt P49841)", "conditions": "U-87 MG, dose 1.0 µmol/L, time <= 4.0 hrs"}, "[9]": {"assay": "Plasma concentration in athymic nude mouse xenografted with human HCT-116 cells at 75 mg/kg, po administered twice daily measured after 30 mins by LC-MS analysis", "assay_type": "ADME, organism-based", "how_it_was_run": "(§3)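 Female athymic nude mice, 6–8 weeks old, received 5 million HCT116 cells s.c. in the flank in 1:1 serum-free medium and matrigel (n = 9 per group). Dosing began at a group mean tumor volume of 100 mm³: 75 mg/kg twice daily by gavage, suspended in 10% acacia in water. Plasma was taken on days 1 and 21 at 0.5–12 h post-dose and measured by LC-MS/MS.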"}, "NCI-H23": {"system": "NCI-H23", "assay": "Antiproliferative activity against human NCI-H23 cells assessed as reduction in cell growth upto 10 uM measured after 6 days by propidium iodide staining based analysis", "assay_type": "functional", "conditions": "time 6.0 day", "how_it_was_run": "as §1"}, "DU-145": {"system": "DU-145", "assay": "Antiproliferative activity against human DU-145 cells assessed as reduction in cell growth upto 10 uM measured after 6 days by propidium iodide staining based analysis", "assay_type": "functional", "conditions": "time 6.0 day", "how_it_was_run": "as §1"}, "U-87 MG [10]": {"system": "U-87 MG", "assay": "Antitumor activity against human U-87 MG cells xenografted in athymic nude mouse assessed as reduction in GSK3beta phosphorylation at serine 9 residue at 75 mg/kg, po administered twice daily measured after 2 to 8 hrs by ELISA method relative to control", "assay_type": "functional, U-87MG ATCC", "set-up": "scale not given: the % may be the effect or the level left", "conditions": "time 2-8 hrs", "how_it_was_run": "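U87MG-bearing nude mice, 75 mg/kg twice daily by gavage; on day 21 tumors harvested 2, 4 or 8 h post-dose, lysates measured by pGSK3β Ser9 ELISA versus vehicle tumors; Dunnett's method, ANOVA.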"}, "[11]": {"molecular_target": "Protein kinase C theta type (Homo sapiens) (UniProt Q04759)", "sequence (Q04759 whole entry, looked up)": "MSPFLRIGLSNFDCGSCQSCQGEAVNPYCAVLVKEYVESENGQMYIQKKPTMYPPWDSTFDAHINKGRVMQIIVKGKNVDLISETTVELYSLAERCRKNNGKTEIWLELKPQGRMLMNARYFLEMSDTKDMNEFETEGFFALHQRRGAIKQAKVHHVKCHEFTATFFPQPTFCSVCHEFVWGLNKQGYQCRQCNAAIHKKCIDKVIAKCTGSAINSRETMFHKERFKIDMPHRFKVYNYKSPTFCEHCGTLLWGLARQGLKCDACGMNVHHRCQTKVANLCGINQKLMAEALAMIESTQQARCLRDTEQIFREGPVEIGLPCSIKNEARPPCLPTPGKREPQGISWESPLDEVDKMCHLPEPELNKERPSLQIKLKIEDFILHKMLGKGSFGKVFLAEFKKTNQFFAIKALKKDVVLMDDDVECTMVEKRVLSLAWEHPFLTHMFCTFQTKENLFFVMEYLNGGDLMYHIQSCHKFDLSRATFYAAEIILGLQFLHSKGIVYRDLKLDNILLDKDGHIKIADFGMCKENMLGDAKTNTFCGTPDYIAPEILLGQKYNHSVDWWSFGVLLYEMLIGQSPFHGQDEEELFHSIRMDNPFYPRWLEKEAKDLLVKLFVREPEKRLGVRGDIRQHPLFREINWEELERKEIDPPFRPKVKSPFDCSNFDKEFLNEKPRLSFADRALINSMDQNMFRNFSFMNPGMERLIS", "assay": "Inhibition of PKCteta (unknown origin) at 1 micromol/L relative to control", "conditions": "dose 1.0 µmol/L", "how_it_was_run": "as §2"}, "[12]": {"assay": "Plasma concentration in athymic nude mouse xenografted with human HCT-116 cells at 75 mg/kg, po administered twice daily measured after 1 hr by LC-MS analysis", "assay_type": "ADME, organism-based", "how_it_was_run": "as §3"}, "[13]": {"molecular_target": "Mitogen-activated protein kinase 13 (Homo sapiens) (UniProt O15264)", "sequence (O15264 whole entry)": "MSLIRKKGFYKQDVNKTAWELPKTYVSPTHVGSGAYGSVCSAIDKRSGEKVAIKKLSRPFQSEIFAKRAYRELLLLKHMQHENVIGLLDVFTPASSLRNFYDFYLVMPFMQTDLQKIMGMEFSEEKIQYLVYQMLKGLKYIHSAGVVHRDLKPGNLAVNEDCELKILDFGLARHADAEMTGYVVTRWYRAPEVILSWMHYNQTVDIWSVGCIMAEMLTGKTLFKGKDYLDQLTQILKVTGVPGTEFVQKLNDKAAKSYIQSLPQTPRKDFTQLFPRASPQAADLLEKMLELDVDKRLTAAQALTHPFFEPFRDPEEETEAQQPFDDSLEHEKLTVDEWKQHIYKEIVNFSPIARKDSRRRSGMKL", "assay": "Inhibition of SAPK4 (unknown origin) at 1 micromol/L relative to control", "conditions": "dose 1.0 µmol/L", "how_it_was_run": "as §2"}}, "note": "Activity calls are given as the source filed them. The rule behind the calls is not given here."}
{"compound": "Cl.Cn1cc(C2=C(c3cn(C4CCN(Cc5ccccn5)CC4)c4ccccc34)C(=O)NC2=O)c2ccccc21", "note": "[ENZASTAURIN HYDROCHLORIDE]", "values": [{"measurement": "Activity", "setting": "HCT-116 [1]", "value": "Tde"}, {"measurement": "Activity", "setting": "TK-10", "value": "inactive"}, {"measurement": "% control activity", "setting": "[2]", "value": 101, "unit": "%"}, {"measurement": "Activity", "setting": "OVCAR-5", "value": "inactive"}, {"measurement": "% control activity", "setting": "[3]", "value": 82, "unit": "%"}, {"measurement": "inhibition", "setting": "HCT-116 [4]", "value": "Active"}, {"measurement": "Activity", "setting": "Malme-3M", "value": "inactive"}, {"measurement": "IC50", "setting": "[5]", "value": 110, "unit": "nM"}, {"measurement": "Activity", "setting": "U-87 MG [6]", "value": "Active"}, {"measurement": "inhibition", "setting": "[7]", "value": "Tde"}, {"measurement": "inhibition", "setting": "[8]", "value": "Active"}, {"measurement": "concentration at 0.5 h", "setting": "[9]", "value": "~2000", "unit": "nM"}, {"measurement": "Activity", "setting": "NCI-H23", "value": "inactive"}, {"measurement": "Activity", "setting": "DU-145", "value": "inactive"}, {"measurement": "Activity", "setting": "U-87 MG [10]", "value": ">50", "unit": "%"}, {"measurement": "% control activity", "setting": "[11]", "value": 2, "unit": "%"}, {"measurement": "concentration at 1 h", "setting": "[12]", "value": 3000, "unit": "nM"}, {"measurement": "% control activity", "setting": "[13]", "value": 97, "unit": "%"}]}
